Tested on: MS2 coat protein
Test: apparent Kd, MS2 coat protein; higher = weaker binding; RNA-MaP array; FMN 200 µM where present
Procedure, shortened: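 Stalled E. coli RNA polymerase transcribed the designs on Illumina sequencing-chip clusters. SNAP-549-labelled MS2 coat protein was titrated from 0.7 or 1.5 nM, doubling to 3 µM, without and then with constant ligand, in 100 mM Tris-HCl pH 7.5, 80 mM KCl, 4 mM MgCl2, BSA, DTT, yeast tRNA and Tween-20. Per-cluster binding curves were fitted to green signal normalised to red-channel RNA signal and control-cluster median Fmax. The apparent Kd is the median of the filtered fits.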

[1] = designed as: OFF switch for flavin mononucleotide, no ligand
[2] = ligand present: flavin mononucleotide, designed as: OFF switch for flavin mononucleotide
[3] = designed as: ON switch for flavin mononucleotide, no ligand
[4] = ligand present: flavin mononucleotide, designed as: ON switch for flavin mononucleotide

Row | Sequence | apparent Kd [1] [nM] | apparent Kd [2] [nM] | apparent Kd [3] [nM] | apparent Kd [4] [nM]
1 | UGUCGGAGCAGAGGAUAUUACAUGAGGAUCACCCAUGUAUGAACCAACAGCUGGAAACAGCAAUGUAAGAAGGCUGCUCCGACA | 10.4 | 131 |  | 
2 | UGUCGGAGCAGAGGAUAUUACAUGAGGAUCACCCAUGUAUGAACCAAUAGCUGGAAACAGCAAUGCAAGAAGGCUGCUCCGACA | 5.05 | 6.53 |  | 
3 | UGUCGGAGCAGAGGAUAUUACAUGAGGAUCACCCAUGUAUGAACCAAUAGCUGGAAACAGCAAUGUAAGAAGGCUGCUCCGGCA | 11.8 | 186 |  | 
4 | UGUCGGAGCAGAGGAUAUUACAUGAGGAUCACCCAUGUAUGAACCAAUAGCUGGAAACAGCAAUGUGAGAAGGCUGCUCCGACA | 5.47 | 52.3 |  | 
5 | UGUCGGAGCAGAGGAUAUUACAUGAGGAUCACCCAUGUAUGAACCAAUAGCUGGAAACAGCUAUGUAAGAAGGCUGCUCCGACA | 5.31 | 9.42 |  | 
6 | UGUCGGAGCAGAGGAUAUUACAUGAGGAUCACCCAUGUAUGAACCAAUAGCUGUAAACAGCAAUGUAAGAAGGCUGCUCCGACA | 12.7 | 191 |  | 
7 | UGUCGGAGCAGAGGAUAUUACAUGAGGAUCACCCAUGUAUGAACCAGUAGCUGGAAACAGCAAUGUAAGAAGGCUGCUCCGACA | 10.9 | 91.3 |  | 
8 | UGUCGGAUCAGAGGAUAUUACAUGAGGAUCACCCAUGUAUGAACCAAUAGCUGGAAACAGCAAUGUAAGAAGGCUGCUCCGACA | 11.4 | 160 |  | 
9 | UGUCUAUAUGAAGGAUAUCUAAGCAUAAACCGUAGAGAAGGUCAAUAGUACAUGAGGAUCACCCAUGUUAGAAUUGAAGGGUUU | 17.6 | 23.2 |  | 
10 | UGUGACAUGAGGAUCACCCAUGUAGAGGAUAUAGAGAUGAUGUUAGAGAAGAAUGUGUAGUAAGACUAGAAGGCUAUGUGUGUA | 32.8 | 28.2 |  | 
11 | UGUGCUGAAGGAUAUGCGUAAUCUCGGUGACGAGUAGAUCUACAUGAGGAUCACCCAUGUAGAAGGUCAGUACU | 17.8 | 18.9 |  | 
12 | UGUGGUGGUUAGGAUAUAAUUAGAGGUUACUCGUUAGAAGGAGCUACAUGAGGAUCACCCAUGUGACUGUCCGC | 29.8 | 35.1 |  | 
13 | UGUGUGAGACAGGAUAUGCCGGAUAUAGUACUGGUAGAAGGGUCUACAUGAGGAUCACCCAUGUGGCCGGCCGG | 16.8 | 25 |  | 
14 | UGUGUGAGACAGGAUAUGCCGGAUAUAUUACUGGUAGAAGGGUCUACAUGAGGAUCACCCAUGUGGCCGGCCGG | 18 | 29.1 |  | 
15 | UGUGUGAGACAGGAUAUGCCGGAUGAAUUGCUGGUAGAAGGGUCUACAUGAGGAUCACCCAUGUGGCCGGUUGG | 16.8 | 24.8 |  | 
16 | UGUGUGUGGCAGGAUAUGCCGGUAGUAGGACGGGUAGAAGGGUCUACAUGAGGAUCACCCAUGUGGCCGGUUGG | 17.7 | 17.7 |  | 
17 | UGUGUGUGGGCAGGAUAUGCAUGAAUAUAUAUGAUGUAGUAUGAUGUAACAUGAGGAUCACCCAUGUAGAAGGGCCGGUGUAUG | 133 | 133 |  | 
18 | UGUGUGUGGGCAGGAUAUGCAUGAAUAUAUAUGAUGUAGUGUGAUGUAACAUGAGGAUCACCCAUGUAGAAGGGCCGGUGUAUG | 145 | 234 |  | 
19 | UGUUACUAGUAAGGAUAUACUUGCGACUAGCUUGUAGAAGGUACAGUCUUUUGUAUAACAUGUUUACAUGAGGAUCACCCAUGU |  |  | 9.05 | 8.38
20 | UGUUCUAUGUAGAAGGCCCAUAUCUGUUUUUAGGGAGGAUAUACAUGAGGAUCACCCAUGUGUAGAGCUGGUGGACUGGUCAGC | 13.7 | 40.1 |  | 
21 | UGUUGUAUUACAGGAUAUCUAGUAAUUUUAUUUAGAGAAGGGUAUUCACAUGAGGAUCACCCAUGUAUAUACGAGGAAGUUGUG |  |  | 37 | 39.7
22 | UGUUGUAUUACAGGAUAUCUAGUAUUUUUAUCUAGAGAAGGGUAUUCACAUGAGGAUCACCCAUGUAUAUACGAGGAAGUUGUG |  |  | 33.1 | 33.2
23 | UGUUGUAUUACAGGAUAUCUAGUAUUUUUAUUAAGAGAAGGGUAUUCACAUGAGGAUCACCCAUGUAUAUACGAGGAAGUUGUG |  |  | 42.4 | 42.4
24 | UGUUGUAUUACAGGAUAUCUAGUAUUUUUAUUGAGAGAAGGGUAUUCACAUGAGGAUCACCCAUGUAUAUACGAGGAAGUUGUG |  |  | 50.5 | 49
25 | UGUUGUUCAGGAUAUGAUGUGUUAUACAUGAGGAUCACCCAUGUGGGUCCUGAUUUGGCGUCAGAAGGGAAUGUUG | 116 | 200 |  | 
26 | UGUUUUCAUGUAGGAUAUGCUUGUCGUAGAUACGCAGAAGGACAUGAGGAUCACCCAUGUUAAUGCGACAGAUUUUAGUUUCUU | 19.6 | 62 |  | 
27 | UUAAAUCAUGUAGGAUAUGCAUGGCGAAGCUACGCAGAAGGACAUGAGGAUCACCCAUGUUAAAGCUUCCGAGUUCGGAGGCAA | 114 | 266 |  | 

Row | Sequence | apparent Kd [1] [nM] | apparent Kd [2] [nM] | apparent Kd [3] [nM] | apparent Kd [4] [nM]
28 | UUAAAUCAUGUAGGAUAUGCAUGGCGAAGCUACGCAGAAGGACAUGAGGAUCACCCAUGUUAUAGCUACCAAGUAAGGUGGCAA | 77.9 | 236 |  | 
29 | UUAAAUCAUGUAGGAUAUGCAUGGCGAAGCUACGCAGAAGGACAUGAGGAUCACCCAUGUUAUAGGUACCCAGUUCGGUGCCAA | 115 | 200 |  | 
30 | UUAAAUCAUGUAGGAUAUGCAUGGCGAAGCUACGCAGAAGGACAUGAGGAUCACCCAUGUUCUAGCUACCGGAUACGGUGGCAA | 21.5 | 87.4 |  | 
31 | UUAAAUCGAAACAUGAGGAUCACCCAUGUGUUGUAAUUAACAUAGGAUAUGUAUAUACUUUUUAAAUAGAAGGAUGAUAAUACU |  |  | 16.1 | 11.6
32 | UUAAAUUAGUAGAAGGACGGAGAGUAUAAAGUCGUAGGAUAUACAUAAGACAUGAGGAUCACCCAUGUAAGUUUGUGAGGUAUG | 14.8 | 15.3 |  | 
33 | UUAAAUUAGUAGAAGGACGGUGAGUAAGAAGUCGUAGGAUAUACAUAAGACAUGAGGAUCACCCAUGUAAGUUUGUUGGGUAUG | 44.1 | 38.4 |  | 
34 | UUACCUCAUGAGAAGGACAUGAGGAUCACCCAUGUAGGAUAUCGUGGGAGACAGGUAUUGAAUCUUCGGAUUCAAUACCAGUCU |  |  | 396 | 27.6
35 | UUACGUACGUAUGAGGAUAUCCAUAAUAAGACAUGAGGAUCACCCAUGUAAACAAAACAAUAAUGGGAGAAGGCAUACGUACGAA |  |  | 64.1 | 101
36 | UUACUAUCACAGAAGGGUAGAUAGUAUAUAGAUGCAGGAUAUGUGACAUGAGGAUCACCCAUGUUUCACCCACAUGAGGAUCAC | 17.5 | 18.9 |  | 
37 | UUACUAUUACAGAAGGUUAAAUAAUAUAUAAAUGAAGGAUAUGUGACAUGAGGAUCACCCAUGUUUCACCCACAUGAGGAUCAC | 12.1 | 13.3 |  | 
38 | UUACUAUUACAGAAGGUUUAAUAAUAUAUAAAAGAAGGAUAUGUAACAUGAGGAUCACCCAUGUUUCACCCACAUGAGGAUCAU | 10.8 | 10.4 |  | 
39 | UUACUAUUGCAGAAGGCUAAAUAAUAUAUAAAUGGAGGAUAUGCAACAUGAGGAUCACCCAUGUUUCACCCAUAUGAGGAUCAC | 7.7 | 9.14 |  | 
40 | UUACUAUUGGAGAAGGGUCGAUCAUAUAGAAUGGCAGGAUAUCCAACAUGAGGAUCACCCAUGUUUCACCCAUAUGAGGAUCAC | 116 | 44.9 |  | 
41 | UUACUGUAAUAGAAGGGUAUUUGGGUAGUACAUGAGGAUCACCCAUGUUUUAUAGGAUAUGUUUAUAGUUUUUAAUCAAGUUUA | 85.1 | 62.3 |  | 
42 | UUACUUGUGCAGAAGGGCAUUGAAUUAGGUUUUUAGGUUGAUCAGAAAUGCAGGAUAUGUUAAACAUGAGGAUCACCCAUGUAC |  |  | 66.9 | 13.9
43 | UUACUUGUGCAGAAGGGCAUUGAUUUAGGUUUUUAGGUUGAUCAGAUAUGCAGGAUAUGCUAUACAUGAGGAUCACCCAUGUUC |  |  | 112 | 8.99
44 | UUACUUUUACAGAAGGUUUAAUAAUAUAUAAAAGAAGGAUAUGUAACAUGAGGAUCACCCAUGUUUCACCCAUAUGAGGAUCAU | 7.18 | 6.98 |  | 
45 | UUAUAAAAUAUAGGAUAUGGAAACAUGAGGAUCACCCAUGUAUGAUAAGAUAAAUUAUGAUAUAGCCAGAAGGAUACAAUUUUU |  |  | 37.3 | 35
46 | UUAUACGUUGAGGAUAUGCGAAUUAGUAUAGUUGCAGAAGGCGAUACAUGAGGAUCACCCAUGUUUAUGGGCAU | 194 | 341 |  | 
47 | UUAUAUAAUGUGAGGAUAUGCUGGUCGAGAGAUCAGCAGAAGGCACAUGAGGAUCACCCAUGUAGUAAAUUUUA | 22.5 | 25.9 |  | 
48 | UUAUGAUUAAGAGGAUAUAUACAACAUGAGGAUCACCCAUGUACCCAUGUAGUAGAAGGUUUAUUUUUAUAUAAUAAUAUAAUU |  |  | 115 | 64.9
49 | UUAUGUUAUGUAGGAUAUCACUUUAAUUGAUUAAUAUAUGAAUAUUGAAUUUGAGAAGGACAUUUACAUGAGGAUCACCCAUGU | 16.2 | 13.6 |  | 
50 | UUAUGUUUUGUAGGAUAUCAUUAGUUUUGUAUUUUAAUUGUAAUUUAGAUAUGAGAAGGACAUUUACAUGAGGAUCACCCAUGU | 20.3 | 14.2 |  | 
51 | UUAUUACGAGGAUAUCGUUUUUAUCACAUGAGGAUCACCCAUGUUGUUUAUGUUUCGUUUCGAGAAGGCGUUUGUU | 27.6 | 19.9 |  | 
52 | UUAUUAUAUGUAGGAUAUGCAUAUAAUUAUUGUGCAGAAGGACAUGAGGAUCACCCAUGUAUAUUAUUAUUAUAUAUUAUAUAU | 24.9 | 14.3 |  | 
53 | UUAUUAUAUGUAGGAUAUGCAUAUUAUUAUUAUGCAGAAGGACAUGAGGAUCACCCAUGUAUAUUGUUGUUGUAUAUUAUAUAU | 25.1 | 30.4 |  | 
54 | UUAUUAUAUGUAGGAUAUGCAUAUUAUUAUUGUGCAGAAGGACAUGAGGAUCACCCAUGUAUAUUAUUAUUAUAUAUUAUAUAU | 30.9 | 49.7 |  | 

— the EternaBench riboswitch data
